Published values collected from several papers.
Protocols differ between the studies behind these lines.
MAOA: Amine oxidase [flavin-containing] A (MAOA, Homo sapiens, UniProt P21397)
DPP3: Dipeptidyl peptidase 3 (DPP3, Homo sapiens, UniProt Q9NY33)

C[C@@H]1CCCN1CCCCOc1ccc2occc(=O)c2c1 — inhibition (MAOA; enzyme activity; inhibitor; fluorescence; 10 µM): 7%
COCc1c(-c2cc3cc(C)cc(OC)c3s2)c2c(N)ncnn2c1CN1CCNC(=O)C1 — inhibition (Thromboxane-A synthase (TBXAS1, Homo sapiens, UniProt P24557); enzyme activity; inhibitor; 10 µM): 86%
O=C(Nc1ccc([N+](=O)[O-])cc1[N+](=O)[O-])c1ccc2c(c1)OCO2 — inhibition (MAOA; enzyme activity; inhibitor; 1 µM; 20 min): 44%
O=C(O)C(=O)Nc1sc2c(c1C(=O)O)CCNC2 — inhibition (Tyrosine-protein phosphatase non-receptor type 1 (PTPN1, Homo sapiens, UniProt P18031); enzyme activity; inhibitor; 30 µM): ~50%
CC(C)C[C@H](NC(=O)[C@H]1O[C@@H]1C(=O)O)C(=O)NCCCCN=C(N)N — inhibition (Cathepsin S (CTSS, Homo sapiens, UniProt P25774); enzyme activity; inhibitor; 5 nM): 18%
Cn1cc(-c2cc(F)cc(N3CCn4c(cc5c4CCCC5)C3=O)c2CO)cc(Nc2ccc(N3CCN(C4COC4)CC3)cn2)c1=O — inhibition (Cyclin-dependent kinase 5, with p35 (CDK5, Homo sapiens, UniProt Q00535); enzyme activity; inhibitor; 0.1 µM): 6%
CN(C)C(=O)COC(=O)Cc1ccc(OC(=O)c2ccc(NC(=N)N)cc2)cc1 — inhibition (Ubiquitin carboxyl-terminal hydrolase 2 (USP2, Homo sapiens, UniProt O75604); enzyme activity; inhibitor; 10 µM): 1%
Cc1ccc2nc(N3C(=O)C(O)=C(C(=O)OC(C)(C)C)C3c3ccc(-c4ccc(Cl)cc4)o3)sc2c1 (centres unmarked) — inhibition (UDP-N-acetylglucosamine 1-carboxyvinyltransferase (murA, Escherichia coli K-12, UniProt P0A749); enzyme activity; inhibitor; 20 µM): 88%
O=C(Nc1cccnn1)N1CCN([C@@H]2CCOc3cc(C(F)(F)F)ccc32)CC1 — inhibition (Kappa-type opioid receptor (Oprk1, Rattus norvegicus, UniProt P34975); cell-free assay; 20 µM): 21%
O=C(NC[C@H](O)CO)[C@@H]1C[C@H](c2ccccc2)CCN1 (mixture of isomers) — inhibition (Alpha-1A adrenergic receptor (ADRA1A, Homo sapiens, UniProt P35348); ligand displacement; radioligand; 10 µM): -16.2%
C[C@H](C(=O)N[C@H]1COc2ccccc2[C@@H]1S(C)(=O)=O)c1ccc(F)cc1 — inhibition (MAOA; cell-free assay; inhibitor; 10 µM): -2%
N=C(N)c1ccc2cc(OC(=O)c3ccc(N=C(N)N)cc3)ccc2c1 — inhibition (DPP3; enzyme activity; inhibitor; 10 µM): 3%
CCN(CC)CCCC[C@H](NC(=O)[C@H](CC(C)C)NC(=O)[C@H](C)NC(=O)[C@H](Cc1ccccc1)NC(=O)c1ccc(C(C)(C)C)cc1)C(=O)N[C@@H](CO)C(=O)OC — inhibition (Vasoactive intestinal polypeptide receptor 1 (VIPR1, Homo sapiens, UniProt P32241); ligand displacement; radioligand; 10 µM): -9%
C#Cc1n[nH]c2c(-c3cn([C@@H](C)c4ccccn4)c(=O)[nH]c3=O)cc(F)cc12 — inhibition (Focal adhesion kinase 1 (PTK2, Homo sapiens, UniProt Q05397); enzyme activity; inhibitor; 0.1 µM): 4.5%
CCOC(=O)c1ccc(OC(=O)CCCCCNC(=N)N)cc1 — inhibition (DPP3; enzyme activity; inhibitor; 10 µM): 4%
COc1cc(Nc2ncc(F)c(Nc3ccc4c(n3)NC(=O)C(C)(C)O4)n2)cc(OC)c1OC — inhibition (Homeodomain-interacting protein kinase 3 (HIPK3, Homo sapiens, UniProt Q9H422); binding; competition with immobilised ligand; 10 µM): 64%
Cc1ncc(C)n2nc(/C=C/c3nc(N4CCCC4)cc(N4CCOCC4)n3)nc12 — inhibition (Angiotensin-converting enzyme 2 (ACE2, Homo sapiens, UniProt Q9BYF1); enzyme activity; inhibitor; 10 µM): 11%
